Reference: PMC11904481 (ESMO Open, 2025)
Like-named read-outs stand apart in the source and are kept apart here.

Tests used:
[1] = test system: models of head and neck SCC; conditions: cited from earlier work
[2] = Phase I plasma pharmacokinetics; assay type: in vivo, human
ERK1/2 = conditions: cell lines; cited from earlier work
[3] = test system: patient-derived xenograft (PDX) models of esophageal squamous cell carcinoma; conditions: cited from earlier work
[4] = test system: patients with locally advanced unresectable or metastatic, relapsed and/or refractory nonhematological malignancies; assay: Phase I clinical activity; assay type: in vivo, human
How it was run: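 Open-label multicenter dose escalation in adults with MAPK-altered or 11q-AMP solid tumors. The test compound was given i.v. on three schedules: weekly per 28-day cycle at 0.45-5.4 mg/kg (1-2 h infusion) or 4.8-9.6 mg/kg (4 h); or on days 1, 4, 8 (±11, 15) per 21-day cycle at 3.6-11.3 mg/kg. Investigator assessed response by RECIST v1.1. Evaluable patients had ≥1 dose plus baseline and ≥1 post-treatment tumor assessment.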

[5] = target: human ether-a-go-go-related gene (hERG) potassium channel (Homo sapiens, UniProt Q12809); assay: hERG potassium channel inhibition; assay type: biochemical
Sequence of human ether-a-go-go-related gene (hERG) potassium channel (Q12809 whole entry): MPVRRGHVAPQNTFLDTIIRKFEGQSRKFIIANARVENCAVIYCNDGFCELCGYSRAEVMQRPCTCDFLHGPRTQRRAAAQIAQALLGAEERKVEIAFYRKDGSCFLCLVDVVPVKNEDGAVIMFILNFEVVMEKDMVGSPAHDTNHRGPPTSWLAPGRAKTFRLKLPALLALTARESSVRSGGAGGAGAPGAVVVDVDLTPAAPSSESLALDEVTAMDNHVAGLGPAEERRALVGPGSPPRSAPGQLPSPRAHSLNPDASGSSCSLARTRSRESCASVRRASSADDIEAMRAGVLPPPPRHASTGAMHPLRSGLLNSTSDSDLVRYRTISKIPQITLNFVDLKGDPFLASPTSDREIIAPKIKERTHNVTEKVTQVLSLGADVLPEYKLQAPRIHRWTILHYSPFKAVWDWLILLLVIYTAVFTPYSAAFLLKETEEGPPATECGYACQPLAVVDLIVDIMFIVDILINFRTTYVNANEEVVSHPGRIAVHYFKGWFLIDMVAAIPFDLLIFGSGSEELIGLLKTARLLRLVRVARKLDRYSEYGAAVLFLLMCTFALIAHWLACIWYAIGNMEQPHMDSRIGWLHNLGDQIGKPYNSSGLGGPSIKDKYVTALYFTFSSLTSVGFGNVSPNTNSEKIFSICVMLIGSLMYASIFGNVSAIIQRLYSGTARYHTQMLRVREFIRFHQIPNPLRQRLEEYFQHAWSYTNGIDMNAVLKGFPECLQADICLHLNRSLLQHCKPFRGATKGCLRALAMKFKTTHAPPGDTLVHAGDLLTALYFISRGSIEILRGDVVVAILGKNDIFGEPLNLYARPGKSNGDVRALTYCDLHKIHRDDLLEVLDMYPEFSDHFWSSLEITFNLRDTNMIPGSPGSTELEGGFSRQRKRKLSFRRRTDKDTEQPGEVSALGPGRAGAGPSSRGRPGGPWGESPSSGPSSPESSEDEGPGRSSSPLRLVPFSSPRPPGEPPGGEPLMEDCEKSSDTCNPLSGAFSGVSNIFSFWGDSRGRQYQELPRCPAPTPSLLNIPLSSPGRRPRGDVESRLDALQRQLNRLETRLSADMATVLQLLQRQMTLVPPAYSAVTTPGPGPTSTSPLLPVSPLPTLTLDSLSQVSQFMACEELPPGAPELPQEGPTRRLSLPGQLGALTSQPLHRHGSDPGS

[6] = test system: patients with locally advanced unresectable or metastatic, relapsed and/or refractory nonhematological malignancies; assay: Phase I dose escalation: MTD / DLT determination; assay type: in vivo, human
How it was run: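 I.v. test compound started at 0.45 mg/kg weekly in 28-day cycles (1 h infusion). Accelerated titration used single-patient cohorts with 100% increments up to 3.6 mg/kg, then 3 + 3 cohorts above 3.6 mg/kg. Schedule 2: weekly, 4 h infusion (minimum 2 h). Schedule 3: days 1, 4, 8 (later also 11, 15) of 21-day cycles, ≥4 h infusion, ≥6 h for doses >9.6 mg/kg. MTD/RP2D derived from DLTs.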

[7] = 11q13-amplified (11q-AMP) PDX models of esophageal SCC
[8] = 11q13WT PDX models of esophageal SCC

SMILES: O=C1Nc2cc3[nH]nc(-c4ccncc4)c3cc2CN1Cc1ccccc1 [KO-947]
- antitumor response ([1]; 11q-AMP models of head and neck cancer): Complete responses and tumor regression
- overall response rate ([1]; mouse models of head and neck SCC with 11q-AMP): 56%
- overall response rate ([1]; mouse models of head and neck SCC, 11q13WT): 9%
- plasma concentration ([2]; 11.3 mg/kg, cohort 5 of schedule 3, 6-hour infusion, held for ∼4 hours): ~3600 ng/mL
- dose proportionality of exposure, slope ([2]; after a single dose, noncompartmental analysis): 1.2
- accumulation ([2]; all dosing schedules): None to minimal accumulation
- half-life ([2]; human, plasma, intravenous): 6.5 to 24 h
- half-life ([2]; human, plasma, intravenous, 3.6 mg/kg): ~6.65 h
- Cmax ([2]; human, plasma, intravenous, 3.6 mg/kg, highest Cmax, 1-hour infusion): 3630 ng/mL
- Vd ([2]; in vivo): moderate
- plasma CL ([2]; in vivo): moderate
- time at which Cmax was achieved (near the end of the infusion) ([2]; schedules 2 and 3): ~4 h
- inhibition of signaling following washout (ERK1/2): > 4 h
- disease control rate [3, 7]: 77%
- overall response rate [3, 7]: 51%
- disease control rate [3, 8]: 21%
- overall response rate [3, 8]: 3%
- best overall response ([4]; all schedules): stable disease
- complete or partial responses ([4]; all schedules): No complete or partial responses
- patients discontinued owing to disease progression ([4]; schedule 3): 67%
- stable disease as best overall response ([4]; schedule 3): 37%
- stable disease as best overall response ([4]; schedules 1 and 2): 15%
- IC50 [5]: 4.4 µM
- mean free Cmax relative to hERG IC50 ([5]; overall study): about one-tenth
- recommended dose (RP2D) ([6]; i.v. days 1, 4, 8, 11, and 15 every 21 days, ≥4-hour infusion): 8.5 mg/kg
- patients who experienced DLTs ([6]; schedule 1 cohort 5, 5.4 mg/kg, grade 3 QTc prolongation and grade 3 retinopathy): 2/6
- DLTs ([6]; schedule 1 cohorts 1-4 (0.45-3.6 mg/kg), six patients): no DLTs
- maximum administered dose ([6]; schedule 2, once weekly, 28-day cycle, 4-hour infusion): 9.6 mg/kg
- DLTs ([6]; schedule 2 cohort 9 (9.6 mg/kg), two patients of six): DLT of QTc prolongation
- DLTs ([6]; schedule 2 cohorts 5-8 (4.8-7.2 mg/kg)): no DLTs
- maximum administered dose ([6]; schedule 3, 21-day cycle): 11.3 mg/kg
- DLTs ([6]; schedule 3 cohort 3, 6.4 mg/kg): One DLT of hypotension
- DLTs ([6]; schedule 3 cohort 4 (8.5 mg/kg, n = 3)): No DLTs
- DLTs ([6]; schedule 3 cohort 5 (11.3 mg/kg), one patient of six): DLT of an infusion-related reaction
- DLTs ([6]; schedule 3 cohorts 1 or 2 (3.6-4.8 mg/kg), six patients): no DLTs
